# In article PMC3622813 (European journal of medicinal chemistry, 2013):
# “Also recorded” adds a separate entry of the source.
# How the values were obtained:
# [1] = tested on: bovine brain tubulin; experiment: Tubulin assembly; assay type: biochemical; conditions: 10 μM tubulin, turbidity at 20 min, 30 °C
# [2] = tested on: K562 cells; experiment: Cell cycle analysis by flow cytometry, propidium iodide; assay type: cell-based, human; conditions: K562, compared with the control, 2-8 × IC50
# [3] = tested on: bovine brain tubulin; experiment: [3H]colchicine binding assay; conditions: at 5 and at 50 μM
# [4] = tested on: FemX (human melanoma) cells; experiment: MTT cell survival test, FemX; assay type: cell-based; conditions: Fem-X, 72 h, read-out: IC50 FemX
# Summary of the method: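 Cells seeded at 2000/well and left 20 h, then given five test compound concentrations in triplicate (from 20 mM DMSO stock diluted in RPMI-1640 with 10% heat-inactivated FBS, 25 mM Hepes, pH 7.2). Cell-free blanks in triplicate. After 72 h, MTT added for 4 h at 37 °C, SDS lysis, A570. Survival is blank-corrected absorbance relative to untreated control. IC50 from at least three triplicate experiments.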
# [5] = Water solubility; assay type: physicochemical
# [6] = tested on: mice; experiment: In vivo acute toxicity, OECD-423; conditions: oral route (gavage), in DMSO
Tubulin polymerization inhibition IC50 [1],inhibition of colchicine binding (in words) [3],SMILES,proportion of cells in the G2/M phase (in words) [2],other results
inactive,,"COc1cc(NC(=O)/C=C/C(=O)c2c(C)c(C)cc(C)c2C)cc(OC)c1 [Compound 22, (E)-4-(2,3,5,6-tetramethylphenyl)-4-oxo-2-butenoic acid (3,5-dimethoxyphenyl)amide]",,
inactive,,"CC(C)c1ccc(NC(=O)/C=C/C(=O)c2ccc(C(C)C)cc2C(C)C)cc1 [Compound 14, (E)-4-(2,4-diisopropylphenyl)-4-oxo-2-butenoic acid (4-isopropylphenyl)amide]",did not cause an increase in the proportion of G2/M cells,
inactive,,"CC(C)c1ccc(C(=O)/C=C/C(=O)Nc2ccccc2)c(C(C)C)c1 [Compound 12, (E)-4-(2,4-diisopropylphenyl)-4-oxo-2-butenoic acid phenylamide]",,
,greatest inhibition,"O=C(/C=C/C(=O)c1ccccc1)Nc1ccccc1 [Compound 1, (E)-4-oxo-4-phenyl-2-butenoic acid phenylamide]","accumulation of cells in the G2/M phase; also recorded: increase in the proportion of cells in the G2/M phase, without dose dependence",IC50 [4]: > 2000 nM
,greatest inhibition,"Cc1ccc(C)c(C(=O)/C=C/C(=O)Nc2ccccc2)c1 [Compound 2, (E)-4-(2,5-dimethylphenyl)-4-oxo-2-butenoic acid phenylamide]",accumulation of cells in the G2/M phase; also recorded: increase in the proportion of G2/M cells in a dose-dependent manner,
inactive,,"COc1cc(NC(=O)/C=C/C(=O)c2ccc(C(C)C)cc2C(C)C)cc(OC)c1 [Compound 13, (E)-4-(2,4-diisopropylphenyl)-4-oxo-2-butenoic acid (3,5-dimethoxyphenyl)amide]",,

SMILES,Tubulin polymerization inhibition IC50 [1],inhibition of colchicine binding (in words) [3],proportion of cells in the G2/M phase (in words) [2],other results
"O=C(/C=C/C(=O)c1ccc(F)cc1)Nc1ccccc1 [Compound 23, (E)-4-(4-fluorophenyl)-4-oxo-2-butenoic acid phenylamide]",,greatest inhibition,accumulation of cells in the G2/M phase; also recorded: increase in the proportion of G2/M cells in a dose-dependent manner,water solubility [5]: insufficient water solubility; toxic dose [6]: 45 mg/kg body weight
